One data set relates to CCRF-CEM. Put plainly: Cytotoxicity against human CCRF-CEM cells assessed as growth inhibition. In kind it is functional. The settings on record: read-out: ID50 (the source's name).
The subject of data set [1] is L1210. Put plainly: Antitumor activity against mouse L1210 cells allografted in mouse assessed as increase in life span at 15 mg/kg, ip qd administered every 3 days for 7 days relative to control. The settings on record: route intraperitoneal. In kind it is functional. Summed up: (§1)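 L1210 cells (10^5) implanted ip in mice on day 0. Compounds given ip in 10% Tween 80 on days 1, 4 and 7, at doses from 15 to 525 mg/kg. Methotrexate was given as the disodium salt in aqueous solution. Groups had 5 treated and 10-15 control animals. %ILS = 100 × (T − C)/C, where T and C are median survival days of treated and control mice.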

The subject of data set [2] is L1210. The experiment in a line: Antitumor activity against mouse L1210 cells allografted in mouse assessed as median survival time at 25 mg/kg, ip qd administered every 3 days for 7 days. In kind it is functional. The conditions noted are these: route intraperitoneal. In a few lines: (§2)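 Mice were inoculated ip with 10^5 L1210 leukemia cells on day 0. Dosing was ip on days 1, 4 and 7 in 10% Tween 80, with the methotrexate disodium salt in water, over 15–525 mg/kg. Survival was recorded in days as the range and median per group, with 5 treated and 10-15 untreated controls.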

The subject of data set [3] is L1210. The experiment in a line: Antitumor activity against mouse L1210 cells allografted in mouse assessed as median survival time at 15 mg/kg, ip qd administered every 3 days for 7 days. In kind it is functional. The settings on record: route intraperitoneal. Summed up: as §2
In data set [4] the test system is L1210. Put plainly: Antitumor activity against mouse L1210 cells allografted in mouse assessed as increase in life span at 25 mg/kg, ip qd administered every 3 days for 7 days relative to control. The conditions noted are these: route intraperitoneal. In kind it is functional. In a few lines:
as §1

The next data set has as its system Plasma. The experiment in a line: Drug level in mouse plasma treated with methotrexate bis(benzylamide) at 100 mg/kg, ip measured after 6 to 24 hrs by TLC analysis. Type of data set: ADME, organism-based. The settings on record: in vivo. Further details: dose 100 mg/kg, route intraperitoneal. Summed up: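 Normal mice received a single ip dose of 100 mg/kg in 10% Tween 80. One animal was killed at 6 h and one at 24 h. Blood was taken by ocular puncture with a heparinized syringe and the red cells spun down. Plasma 0.2 mL was cooled on ice and diluted with methanol 0.4 mL to precipitate protein, then centrifuged. Analysed by cellulose TLC developed in 0.5 M phosphate buffer pH 7.4.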

The nature of data set [5]: Cytotoxicity against RBL cells assessed as growth inhibition. In kind it is functional. The conditions noted are these: Rattus norvegicus, read-out: ID50 (the source's name).
In another data set the test system is Serum. The experiment in a line: Drug level in rat whole serum treated with methotrexate di-n-butyl ester measured after 1 hr by TLC analysis. Type of data set: ADME, cell-free. In a few lines:
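Fresh rat serum 0.9 mL plus compound 0.006 g in 0.1 mL Me2SO, incubated at 37 °C with gentle shaking for up to 24 h. Cooled on ice, diluted 1.5-fold with methanol to precipitate protein, centrifuged. Supernatant run on fluorescent cellulose TLC developed with 0.5 M phosphate buffer pH 7.4 to detect parent compound and metabolites.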

The next data set has as its system Mus musculus. The experiment in a line: Toxicity in mouse allografted with mouse L1210 cells at 15 to 525 mg/kg, ip qd administered every 3 days for 7 days. In kind it is organism-based. Further details: dose 15-525 mg/kg, route intraperitoneal. The settings on record: in vivo. Summed up: (§3)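 Mice inoculated ip with 10^5 L1210 cells on day 0. Test agents injected ip in 10% Tween 80 on days 1, 4 and 7; doses 15 to 525 mg/kg. Positive control given as disodium salt in aqueous solution. Test groups of 5, control groups of 10-15. Median survival scored; %ILS = 100 × (T − C)/C.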

Data set [6] has as its system L1210. The experiment in a line: Antitumor activity against mouse L1210 cells allografted in mouse assessed as increase in life span at 15 to 525 mg/kg, ip qd administered every 3 days for 7 days. Type of data set: functional, organism-based. Summed up:
as §3

This is an account of results in ChEMBL document CHEMBL3244060, “Methotrexate analogues. 8. Synthesis and biological evaluation of bisamide derivatives as potential prodrugs” (J Med Chem, 1977).

Molecules are shown by their SMILES. Values after ≈ are worked out from the molar mass of the structure shown. Active and inactive are the calls of the source. The calls are words filed in the database; no cut-off is given here. A value given as a limit tells only on which side of the number the result lay.

On to `COc1ccc(CCNC(=O)CC[C@H](NC(=O)c2ccc(N(C)Cc3cnc4nc(N)nc(N)c4n3)cc2)C(=O)NCCc2ccc(OC)c(OC)c2)cc1OC`, for which, in the data set on CCRF-CEM, the IC50 is greater than 10 µg/mL.
On the same count and under the same terms, the value for `CCCCNC(=O)CC[C@H](NC(=O)c1ccc(N(C)Cc2cnc3nc(N)nc(N)c3n2)cc1)C(=O)NCCCC` was greater than 10 µg/mL; that for `CN(Cc1cnc2nc(N)nc(N)c2n1)c1ccc(C(=O)N[C@@H](CCC(=O)NCCCO)C(=O)NCCCO)cc1` was greater than 10 µg/mL.
Usually ILS stands for how much longer treated animals lived than controls. As for `CN(Cc1cnc2nc(N)nc(N)c2n1)c1ccc(C(=O)N[C@@H](CCC(=O)[O-])C(=O)[O-])cc1.[Na+].[Na+]` [METHOTREXATE SODIUM], the ILS at 15 mg/kg in the data set with L1210 [1] stood at 66%. Moreover, the MST with L1210 [2] is 18 days; in the data set on L1210 [3], 15 days. Besides, the increase in life span (ILS) at 25 mg/kg in the data set on L1210 [4] stood at 100%.
In the case of `CN(Cc1cnc2nc(N)nc(N)c2n1)c1ccc(C(=O)N[C@@H](CCC(N)=O)C(N)=O)cc1`, the IC50 in the data set on CCRF-CEM was greater than 10 µg/mL.
Still for that read-out and setting: the value for `CN(Cc1cnc2nc(N)nc(N)c2n1)c1ccc(C(=O)N[C@@H](CCC(=O)NCCc2ccccc2)C(=O)NCCc2ccccc2)cc1` was greater than 10 µg/mL.
With `CN(Cc1cnc2nc(N)nc(N)c2n1)c1ccc(C(=O)N[C@@H](CCC(=O)O)C(=O)O)cc1` [METHOTREXATE], the Drug metabolism result in the data set on Plasma and with Serum was “metabolite_detected” in each case. In addition, the IC50 (in [5]; with CCRF-CEM) was 0.003 µg/mL (≈ 0.0066 µM) each time.
Take `CN(C)CCNC(=O)CC[C@H](NC(=O)c1ccc(N(C)Cc2cnc3nc(N)nc(N)c3n2)cc1)C(=O)NCCN(C)C`: in the data set on CCRF-CEM, the IC50 was greater than 10 µg/mL.
Take `CN(Cc1cnc2nc(N)nc(N)c2n1)c1ccc(C(=O)N[C@@H](CCC(=O)NC2CCCCC2)C(=O)NC2CCCCC2)cc1`: the IC50 in [5] amounted to 0.22 µg/mL (≈ 0.357 µM); in the data set on CCRF-CEM, 1 µg/mL (≈ 1.62 µM). Besides, in the data set with Mus musculus, the Activity entry is “Toxic”. Moreover, the result with L1210 [6] was inactive.
